Assay results as given in ChEMBL document CHEMBL5150022, “Small Molecule Inhibitors of Lymphocyte Perforin as Focused Immunosuppressants for Infection and Autoimmunity” (J Med Chem, 2022).
“And” between values parts separate entries of the source, which are not always exact repeats. Equal values may be shown once. Values belong to the compound of their own block, whether it stands above or below them.

What was measured:
[1] = Antiproliferative activity against human KHYG-1 at 20 uM incubated for 20 mins; format: functional
[2] = Inhibition of Perforin-1 in sheep red blood cells incubated for 30 mins; format: cell-based, Ovis aries; conditions: rbc
How it was run: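 Recombinant mouse perforin-mediated lysis of sheep red blood cells, read as turbidity change by absorbance at 650 nm. Compounds first tested at a single 20 μM point, then at 100, 20, 4, 0.8 and 0.16 μM to give IC₅₀. Hits were rechecked with 0.1% BSA.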

[3] = target: T1, Perforin-1 (Homo sapiens) (UniProt P14222); experiment: Inhibition of Perforin-1 in human Jurkat cells at 20 uM incubated for 4 hrs relative to control; format: cell-based
T1 sequence (whole entry): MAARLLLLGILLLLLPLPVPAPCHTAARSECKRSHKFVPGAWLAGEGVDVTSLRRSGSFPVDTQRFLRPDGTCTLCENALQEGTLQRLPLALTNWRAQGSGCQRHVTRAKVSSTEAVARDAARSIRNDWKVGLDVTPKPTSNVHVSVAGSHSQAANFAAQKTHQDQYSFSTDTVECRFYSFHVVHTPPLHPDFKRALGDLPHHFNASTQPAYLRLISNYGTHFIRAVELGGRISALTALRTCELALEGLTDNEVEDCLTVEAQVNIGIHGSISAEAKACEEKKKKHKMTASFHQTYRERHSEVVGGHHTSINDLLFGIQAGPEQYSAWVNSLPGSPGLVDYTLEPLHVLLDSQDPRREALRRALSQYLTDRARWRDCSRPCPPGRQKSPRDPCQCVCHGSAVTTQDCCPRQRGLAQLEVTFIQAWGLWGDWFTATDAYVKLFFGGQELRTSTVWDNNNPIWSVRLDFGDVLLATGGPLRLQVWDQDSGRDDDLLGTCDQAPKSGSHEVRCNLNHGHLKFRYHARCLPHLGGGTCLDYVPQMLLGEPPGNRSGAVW

[4] = target: T2, Perforin-1 (Mus musculus) (UniProt P10820); experiment: Inhibition of mouse Perforin-1 in Natural killer cell at 20 uM relative to control
T2 sequence (whole entry): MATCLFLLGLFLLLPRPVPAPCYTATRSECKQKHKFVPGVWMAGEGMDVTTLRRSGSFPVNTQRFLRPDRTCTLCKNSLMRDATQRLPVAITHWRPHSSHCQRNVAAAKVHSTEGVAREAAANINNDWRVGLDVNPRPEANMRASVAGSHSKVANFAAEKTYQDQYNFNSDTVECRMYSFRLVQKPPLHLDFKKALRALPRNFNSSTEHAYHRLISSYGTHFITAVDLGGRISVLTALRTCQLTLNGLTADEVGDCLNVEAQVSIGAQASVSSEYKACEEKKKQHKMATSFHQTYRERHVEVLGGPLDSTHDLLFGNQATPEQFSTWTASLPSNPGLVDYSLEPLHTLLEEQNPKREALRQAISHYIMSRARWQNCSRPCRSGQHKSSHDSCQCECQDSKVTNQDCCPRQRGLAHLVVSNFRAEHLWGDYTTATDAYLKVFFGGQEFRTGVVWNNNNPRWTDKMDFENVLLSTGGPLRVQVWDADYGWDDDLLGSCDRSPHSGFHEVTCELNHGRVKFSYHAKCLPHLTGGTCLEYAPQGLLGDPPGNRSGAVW

[5] = target: T1, Perforin-1 (Homo sapiens); experiment: Inhibition of Perforin-1 in human KHYG-1 cells assessed as unbound concentration; format: cell-based
How it was run: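 KHYG1 NK cell killing of ⁵¹Cr-labelled K562 targets; IC₉₀ determined. Compound binding to proteins in the assay medium was measured and used to estimate the unbound IC₉₀.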

[6] = Toxicity in C57BL/6 mouse assessed as animal survival at 100 mg/kg, po measured for 2 days; format: organism-based; conditions: in vivo, time 2 day, read-out: Activity
[7] = Elimination half life in mouse plasma at 10 to 160 mg/kg, po measured for 24 hrs; format: ADME, organism-based; conditions: dose 10-160 mg/kg, read-out: beta t1/2 (converted)
[8] = Plasma protein binding in mouse; format: ADME, cell-free; conditions: read-out: PPB (converted)
[9] = Toxicity in C57BL/6 mouse assessed as effect on aspartate transaminase level at 100 mg/kg, po measured for 2 days; format: organism-based; conditions: in vivo, 48 h, time 2 day
[10] = Reversal of Perforin-1 dependent NK-cell mediated graft rejection in human KHYG-1 cells assessed as reduction in perforin-1 activity at 90 mg/kg for 24 days relative to control; format: functional; parameters: scale not given: the % may be the effect or the level left; conditions: time 24 day
[11] = Mutagenicity in Salmonella typhimurium TA100 by AMES test; format: toxicity, Salmonella enterica subsp. enterica serovar Typhimurium
[12] = target: T1, Perforin-1 (Homo sapiens); experiment: Inhibition of Perforin-1 in human Natural killer cells at 20 uM incubated after 24 hrs relative to control; format: cell-based; conditions: Natural killer cell, time 4.0 hrs, in the assay text read “after 4 hrs” for “after 24 hrs”
How it was run: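 Human KHYG1 NK cells plus medium coincubated with inhibitor at 20 μM final, or 5 μM in one case. ⁵¹Cr-labelled K562 leukaemia targets added; lysis measured by ⁵¹Cr release after 4 h. Effector NK cell viability measured 24 h later.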

[13] = Stability in mouse plasma incubated for 24 hrs by HPLC analysis; format: ADME, cell-free; conditions: read-out: Stability
How it was run: (§1)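 Compound incubated in human or mouse plasma at 37 °C for 24 h; parent remaining quantified by HPLC.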

[14] = Cytotoxicity against human Natural killer cells assessed as reduction in cell viability at 20 uM
[15] = Cytotoxicity against human Natural killer cells at 20 uM; conditions: natural killer cell
[16] = Stability in human plasma incubated for 24 hrs by HPLC analysis; format: ADME, cell-free; conditions: read-out: Stability; how it was run: as §1
[17] = target: Beta-secretase 1 (Homo sapiens) (UniProt P56817); experiment: Inhibition of BACE1 (unknown origin) at 1 uM relative to control
Beta-secretase 1 (Homo sapiens), sequence (P56817 whole entry): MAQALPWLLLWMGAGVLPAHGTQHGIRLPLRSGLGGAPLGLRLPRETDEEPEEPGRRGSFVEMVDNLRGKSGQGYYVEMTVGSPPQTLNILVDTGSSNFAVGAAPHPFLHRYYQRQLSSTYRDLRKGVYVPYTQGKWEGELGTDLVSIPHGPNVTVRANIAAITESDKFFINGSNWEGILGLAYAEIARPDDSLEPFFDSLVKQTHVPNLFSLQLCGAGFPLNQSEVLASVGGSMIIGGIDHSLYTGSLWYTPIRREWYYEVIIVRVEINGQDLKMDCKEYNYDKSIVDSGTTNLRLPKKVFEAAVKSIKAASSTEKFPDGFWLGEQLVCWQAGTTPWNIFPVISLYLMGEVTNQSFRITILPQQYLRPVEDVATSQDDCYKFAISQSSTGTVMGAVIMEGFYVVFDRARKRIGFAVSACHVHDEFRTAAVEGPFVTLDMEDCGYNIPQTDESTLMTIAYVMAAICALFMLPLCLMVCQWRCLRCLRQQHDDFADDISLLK

Brain [18] = experiment: Anti-neuroinflammation in LPS-induced mouse brain assessed as reduction in caspase-3/7 production at 250 microg/kg administered for 3 days; format: functional; parameters: scale not given: the % may be the effect or the level left; conditions: dose 250 µg/kg; time 3 day
Acetylcholinesterase = Acetylcholinesterase (Homo sapiens, UniProt P22303); experiment: Inhibition of AChE (unknown origin)
Acetylcholinesterase, sequence (P22303 whole entry): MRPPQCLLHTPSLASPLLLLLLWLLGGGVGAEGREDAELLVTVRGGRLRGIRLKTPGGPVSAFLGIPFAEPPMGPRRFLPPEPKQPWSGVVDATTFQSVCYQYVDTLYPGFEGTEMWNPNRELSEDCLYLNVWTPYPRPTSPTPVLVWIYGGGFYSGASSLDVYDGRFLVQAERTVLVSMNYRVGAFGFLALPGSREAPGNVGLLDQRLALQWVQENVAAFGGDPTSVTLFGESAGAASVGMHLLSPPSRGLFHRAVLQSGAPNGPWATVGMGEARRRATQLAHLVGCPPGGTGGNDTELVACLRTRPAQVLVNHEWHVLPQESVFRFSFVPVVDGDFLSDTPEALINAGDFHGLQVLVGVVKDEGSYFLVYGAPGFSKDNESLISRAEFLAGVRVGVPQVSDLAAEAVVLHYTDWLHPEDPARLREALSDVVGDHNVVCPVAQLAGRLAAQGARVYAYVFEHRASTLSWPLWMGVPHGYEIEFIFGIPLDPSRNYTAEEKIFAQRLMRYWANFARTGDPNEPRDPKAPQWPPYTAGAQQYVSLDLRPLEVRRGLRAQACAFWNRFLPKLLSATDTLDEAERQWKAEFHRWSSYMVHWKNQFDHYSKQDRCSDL

Brain [19] = experiment: Anti-neuroinflammation in LPS-induced mouse brain assessed as reduction in prostaglandin E2 production at 250 microg/kg administered for 3 days; format: functional; parameters: scale not given: the % may be the effect or the level left; conditions: dose 250 µg/kg; time 3 day

IC50 [2]: 0.97 µM
inhibition [3]: 63%
SMILES: Cc1cc2c(c(=S)[nH]1)C(=O)O/C2=C\c1cc2ccccc2s1
Activity [1]: 89%

IC50 [2]: 1.04 µM
inhibition [3]: 91%
SMILES: CNC(=O)c1ccc(-c2c(C#N)c(N)n3c(nc4ccccc43)c2C#N)cc1
Activity [1]: 84%

IC50 [2]: 14.7 µM
inhibition [3]: 98%
SMILES: O=C1NC(=S)N/C1=C/c1ccc(-c2ccc3c(c2)CCNC3=O)s1
inhibition [4]: 60%

SMILES: CN1Cc2cc(-c3ccc(-c4cncc(NS(=O)(=O)c5ccccc5[N+](=O)[O-])c4)s3)ccc2C1=O
IC90 [5]: 0.77 µM
survival at 48 h [6]: 100%
half-life [7]: 2.4 h
fraction unbound [8]: 0.002
Activity [9]: 60%

SMILES: COc1ncc(-c2ccc(-c3cnc4c(c3)CN(C)C4=O)s2)cc1NS(=O)(=O)c1ccc(F)cc1F
Activity [10]: 66%

SMILES: Cc1cc2c(c(=S)[nH]1)C(=O)O/C2=C\c1ccc(C)o1
IC50 [2]: 9.7 µM
inhibition [3]: 100%
IC50 [11]: 3.4 µM

remaining at 24 h [13]: 75%
IC50 [2]: 13.2 µM
remaining at 24 h [16]: 46%
inhibition [3]: 52%
SMILES: NC(=O)c1ccc(-c2ccc(-c3ccc4c(c3)COC4=O)s2)cc1
inhibition [12]: 63%
Activity [14]: 90%
Activity [1]: 70%
Activity [15]: 38% and 63%

SMILES: O=C1OCc2cc(-c3ccc(-c4ccc(CO)cc4)s3)ccc21
inhibition [17]: 72%
Activity (Brain [18]): 63%
IC50 (Acetylcholinesterase): 8 µM
Activity (Brain [19]): 55%

SMILES: NC(=O)c1ccc(-c2ccc(-c3ccc4c(c3)COC4=O)s2)cn1
Activity [14]: 82%
Activity [15]: 80%

IC50 [2]: 7.2 µM
inhibition [3]: 99%
SMILES: O=C1NC(=S)N/C1=C/c1ccc(-c2ccc3c(c2)COC3=O)o1
